FAK inh: FAK (human) kinase inhibition; biochemical FAK kinase activity assay; 0.84% of 97,000 active; AID 727; inhibition, %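 (tested at 7 µM)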; Q05397; in the data active = inhibition above about 19%
Cav32 inh: blocks human Cav3.2 T-type calcium channel; Cav3.2-expressing cells, Fluo-4 calcium fluorescence FDSS; hits give low values; 4% of 100,000 active; B-score at 10 µM;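 active = single-dose well whose peak fluorescence ratio is a statistical outlier from its plate by either plate-standardised score or position-corrected B-score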
Plk1 PBD FP: blocks phosphopeptide binding to human Plk1 polo box domain. P53350. AID 693. Plk1 PBD phosphopeptide binding, fluorescence polarization. inhibition, %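 (tested at about 20 µM)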. 0.13% of 97,000 active; in the data active = inhibition above about 34%, passing the limit was not always enough
Target sequence (P53350 whole entry, looked up, the tested form may be a part): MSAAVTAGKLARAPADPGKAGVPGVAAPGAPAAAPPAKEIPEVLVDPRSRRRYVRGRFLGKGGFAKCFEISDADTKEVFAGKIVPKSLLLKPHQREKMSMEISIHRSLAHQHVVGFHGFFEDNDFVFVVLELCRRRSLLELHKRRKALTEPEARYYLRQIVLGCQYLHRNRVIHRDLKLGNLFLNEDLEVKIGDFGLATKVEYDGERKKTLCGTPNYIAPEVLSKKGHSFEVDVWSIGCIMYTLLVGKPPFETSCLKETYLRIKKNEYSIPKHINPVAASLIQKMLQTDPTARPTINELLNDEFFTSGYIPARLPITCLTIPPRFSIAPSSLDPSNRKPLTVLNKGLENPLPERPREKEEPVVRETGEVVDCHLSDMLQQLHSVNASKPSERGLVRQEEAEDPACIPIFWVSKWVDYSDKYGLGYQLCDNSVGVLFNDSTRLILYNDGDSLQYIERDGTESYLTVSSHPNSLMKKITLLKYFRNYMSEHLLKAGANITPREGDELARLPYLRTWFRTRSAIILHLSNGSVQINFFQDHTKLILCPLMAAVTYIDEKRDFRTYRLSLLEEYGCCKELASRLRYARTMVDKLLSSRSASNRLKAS
EphB4 ephrin blk: EphB4-ephrin-B2 interaction antagonism. EphB4 LBD / TNYL-RAW-Alexa532 peptide, fluorescence polarization. inhibition, % at 7 µM. 0.15% of 97,000 active;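 active = inhibition above the screen-wide mean inhibition plus 3 SD, cut at about 15% in these data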
HIV Rev-RRE inh: HIV Rev-RRE protein-RNA interaction inhibition; P05866; Rev peptide-RRE RNA binding, FRET; inhibition, % at 8 µM; 0.79% of 97,000 active;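 active = inhibition above the screen-wide mean plus 3 SD, cut at about 35% in these data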
Target sequence (P05866 whole entry, looked up): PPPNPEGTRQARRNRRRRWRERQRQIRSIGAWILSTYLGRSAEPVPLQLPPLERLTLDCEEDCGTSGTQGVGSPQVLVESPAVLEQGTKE
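Test system – labelled RRE RNA duplex and labelled Rev peptide · Reagent – labelled Rev peptide · Doses – one concentration, 8 µM nominal · Incubation – 5 + 15 min at 25 °C · Signal – FRET fluorescence readout · Read-out basis – % inhibition of FRET ratio versus controls · Control set – DMSO wells as 0% and neomycin B wells as 100% inhibition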
PLK1 inh: inhibitors of human PLK1 kinase | P53350 | recombinant PLK1 kinase, TR-FRET peptide phosphorylation | inhibition, % at 10 µM | 0.53% of 97,000 active | AID 619;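 active = inhibition of 50% or more in the single-concentration screen; inactive = inhibition below 50%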
Large screens that a line does not name were inactive; [ ] = another dose, or the depositor's remark. Most compounds without a hit are left out; they make up all but 5.3% or so of the library.

Cc1cccc(-c2nc(CS(=O)CC(=O)NCCCSC3CCCCC3)c(C)o2)c1 (centres undefined)	Cav32 inh -7.1
COC(=O)c1nn(-c2ccccc2)c(Sc2ccc(Br)cc2)c1/C=N/O	none
COc1ccc(OC)c(NC(=O)C2=C(C)Nc3ncnn3C2c2cccs2)c1 (centres undefined)	none (no result: FAK inh, Plk1 PBD FP, EphB4 ephrin blk, HIV Rev-RRE inh, PLK1 inh)
CCCc1cc(=O)oc2c(CN3CCCC3)c(O)ccc12	none
Cc1ccc(-c2nnc(CSc3nnc(COc4ccccc4)n3-c3ccccc3)o2)cc1	Cav32 inh -6.96
O=S(=O)(Nc1nc2ccccc2nc1Nc1ccc2c(c1)OCCO2)c1cccs1	Cav32 inh -3.76 (no result: FAK inh, Plk1 PBD FP, EphB4 ephrin blk, HIV Rev-RRE inh, PLK1 inh)
COc1ccc(NS(=O)(=O)c2ccc(NS(=O)(=O)c3ccc(SC)cc3)cc2)c(OC)c1	Cav32 inh -4.91
Cc1ccc(SC/C(O)=C(\C#N)c2nc3ccccc3s2)cc1	Cav32 inh -4.37
CC(=O)OCC(CCn1cnc2cnc(N)nc21)COC(C)=O	none (no result: FAK inh, Plk1 PBD FP, EphB4 ephrin blk, HIV Rev-RRE inh, PLK1 inh)
O=C(NCc1ccccc1)N1CCN(c2ccc(Cl)c(Cl)c2)CC1	Cav32 inh -5.2
Cc1ccc(S(=O)(=O)NCCC2(C(C)C)CCOC(C)(C)C2)cc1 (centres undefined)	none
Cc1cc(C)c(C)c(OCC(=O)N2CCCCCC2)c1	none
O=C(Nc1ccccc1)c1ccc(-c2ccc(Br)cc2)o1	Cav32 inh -5.3
Clc1ccc(-c2cn3cccnc3n2)cc1Cl	HIV Rev-RRE inh 39.2
Cc1ccc(Cl)cc1N1CCN(C(c2ccc(C#N)cc2)c2nnnn2C2CCCC2)CC1 (centres undefined)	none
COc1cc(NC(=O)c2ccco2)ccc1NC(=O)C(C)C	none
CCC/C(O)=N\S(=O)(=O)c1ccc(N=NN(C)C)cc1	none
Cc1ccc2[nH]c3c(c2c1)CN(C(=O)CN1CCN(c2ccccn2)CC1)CC3	none (no result: FAK inh, Plk1 PBD FP, EphB4 ephrin blk, HIV Rev-RRE inh, PLK1 inh)
COc1cc(C2C(C#N)=C(N)Oc3cc(O)ccc32)cc2c1OCO2 (centres undefined)	none (no result: FAK inh, Plk1 PBD FP, EphB4 ephrin blk, HIV Rev-RRE inh, PLK1 inh)
COC(=O)c1ccc(NC(=O)C2CCCN2S(=O)(=O)c2ccc(F)cc2)cc1 (centres undefined)	none
O=c1cc(N2CCN(c3ccc(F)cc3)CC2)[nH]c(=O)n1Cc1ccc(F)cc1	Cav32 inh -8.8
CCc1cc(C(=O)Cc2nc3ccccc3[nH]2)c(O)cc1O	none
N#Cc1c(NC(=O)CCN2C(=O)c3ccccc3C2=O)oc(-c2ccccc2)c1-c1ccccc1	Cav32 inh -7.16
O=C(O)c1cnc(-c2ccccc2)nc1Sc1ccccc1Cl	Cav32 inh -6.36
COC1=CC(=O)C(O)=C(CCCCCCC/C=C/CCCCCCCC2=C(O)C(=O)C=C(OC)C2=O)C1=O	Cav32 inh -5.16 (no result: FAK inh, Plk1 PBD FP, EphB4 ephrin blk, HIV Rev-RRE inh, PLK1 inh)
Cc1ccc2c(c1)NC(=O)c1cccnc1N2	none (no result: Cav32 inh)
Cn1c(CSCc2ccc(Cl)cc2)nnc1SCC(=O)Nc1nc2ccccc2s1	none
CCc1ccc(NC(=O)C2CC=CCC2C(=O)O)cc1 (centres undefined)	none
Cc1c(Cl)cccc1N1C(=O)CC(N(O)c2ccccc2)C1=O (centres undefined)	none
CN(C)P(=NC(=O)COc1ccc(Cl)cc1Cl)(N(C)C)N(C)C	none
COc1ccc(Cl)cc1NS(=O)(=O)c1ccc(OC)c(OC)c1	none
O=c1oc2c(CN3CCOCC3)c(O)ccc2c2c1CCC2	none
O=c1[nH]c(NCCCO)nc2c1C1(CCCC1)Cc1ccccc1-2	Cav32 inh -4.06 (no result: FAK inh, Plk1 PBD FP, EphB4 ephrin blk, HIV Rev-RRE inh, PLK1 inh)
O=C(N[C@@H](Cc1ccccc1)C(=O)OCc1ccccc1)c1nc[nH]c1C(=O)N1CCc2ccccc2C1	none (no result: FAK inh, Plk1 PBD FP, EphB4 ephrin blk, HIV Rev-RRE inh, PLK1 inh)
CCOc1ccc(N(C(C)C(=O)NC(C)CC)S(C)(=O)=O)cc1 (centres undefined)	none
CCCn1c(CN2CCN(c3cccc(Cl)c3)CC2)nc2c1c(=O)n(C)c(=O)n2C	Cav32 inh -4.8
Nc1ncnc2c1ncn2[C@@H]1O[C@H](CO)C[C@@H]1O	none (no result: FAK inh, Plk1 PBD FP, EphB4 ephrin blk, HIV Rev-RRE inh, PLK1 inh)
CN1CCCc2cc(C=O)ccc21	none
O=C(c1ccco1)c1cn[nH]c1-c1ccc(Cl)cc1O	none
COc1cc(NC(=O)c2cc3cccc(OC)c3o2)cc(C(=O)Nc2cccc(C(F)(F)F)c2)c1	none (no result: FAK inh, Plk1 PBD FP, EphB4 ephrin blk, HIV Rev-RRE inh, PLK1 inh)
CC(C)(C)c1ccc(OC(=O)c2ccc3nsnc3c2)cc1	Cav32 inh -3.46
O=C(/C=C/c1ccccc1)NC(NC(=S)Nc1ccc(Cl)cc1)C(Cl)(Cl)Cl (centres undefined)	Cav32 inh -7.43
O=C(CSCc1cccc(Br)c1)N/N=C/c1ccc2c(c1)OCO2	Cav32 inh -5.4
CCN(Cc1ccccc1)C(=O)CSc1nc(C)cc(C)c1C#N	Cav32 inh -4.1
CCN(CC)C(c1ccc(F)cc1)c1nnnn1C1CCCCC1 (centres undefined)	Cav32 inh -5.02
O=c1oc2ccccc2cc1NCc1ccccc1O	Cav32 inh -5.22
CCCC1S/C(=N/N=C/c2ccc(OC)cc2)N(Cc2ccccc2)C1=O (centres undefined)	Cav32 inh -3.59
Fc1ccc(C(c2nnnn2C2CCCC2)N(Cc2ccco2)CC2CCCO2)cc1 (centres undefined)	Cav32 inh -3.96
N#Cc1sc(=O)[nH]c1Cl	none (no result: FAK inh, Plk1 PBD FP, EphB4 ephrin blk, HIV Rev-RRE inh, PLK1 inh)
NC1=NC[C@@H](Cc2ccc(O)cc2)N1CCC12CC3CC(CC(C3)C1)C2	none (no result: FAK inh, Plk1 PBD FP, EphB4 ephrin blk, HIV Rev-RRE inh, PLK1 inh)
O=C(NCc1ccco1)C(c1cccs1)N(C(=O)C1COc2ccccc2O1)c1cccc(O)c1 (centres undefined)	Cav32 inh -8.6
COc1ccc(S(=O)(=O)Nc2cc(C)ccc2OC)cc1C	Cav32 inh -7.65
Cc1nc2ccc(C(C(F)(F)F)(C(F)(F)F)C(F)(F)F)cc2[nH]1	none
C=CCOC(=O)C1=C(C)NC(SCC)=C(C#N)C1c1ccc(Cl)cc1 (centres undefined)	Cav32 inh -7.5
Cc1n[nH]c(C)c1S(=O)(=O)N(CC(=O)N1CCc2ccccc21)c1ccc(C(C)C)cc1	Cav32 inh 3.05
N#Cc1c(NC(=O)CN2C(=O)c3ccccc3C2=O)oc(-c2ccccc2)c1-c1ccccc1	Cav32 inh -4.04
COC(=O)C1=C(C(=O)OC)[C@@H]2Nc3ccccc3[C@@]23C[C@@H](C(=O)OC)N(C(=O)NC2CCCCC2)C3=N1	none (no result: FAK inh, Plk1 PBD FP, EphB4 ephrin blk, HIV Rev-RRE inh, PLK1 inh)
CC1CCN(C(=O)C2CCN(CCCc3ccccc3)CC2)CC1	Cav32 inh -4.45 (no result: FAK inh, Plk1 PBD FP, EphB4 ephrin blk, HIV Rev-RRE inh, PLK1 inh)
COc1ccc(Cn2c(-c3ccc(OC)cc3)nc3ccccc32)cc1	none (no result: Cav32 inh)
O=C(CCCc1c[nH]c2ccccc12)NCc1ccc2c(c1)OCO2	Cav32 inh -10
CC(C)(C)NC(=O)[C@@H]1C[C@@H]2CCCC[C@@H]2CN1C[C@@H](O)[C@H](Cc1ccccc1)NC(=O)[C@H](CC(N)=O)NC(=O)c1ccc2ccccc2n1	Cav32 inh -5.59 (no result: FAK inh, Plk1 PBD FP, EphB4 ephrin blk, HIV Rev-RRE inh, PLK1 inh)
Clc1ccc(-c2nc3cnccn3c2NC2CCCC2)cc1	Cav32 inh -5.02
